Experimental data: PMC4715857 (Osteoporosis International, 2015)
Where two headings read alike, the source gives them in different places. Each block holds one molecule with its values, some of them ahead of it.

How the values were obtained:
[1] = Safety assessments / adverse events; format: in vivo, healthy postmenopausal women; details: 150 mg once daily for 5 days per period
Procedure, shortened: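 Each crossover period (5 days' dosing) included clinical laboratory tests, vital signs, 12-lead ECG and physical examination on admission and at follow-up. Vital signs were also taken at baseline, on all treatment days and at discharge. Adverse events were coded with MedDRA version 14.1. Fourteen subjects were in the safety analysis, and data were summarized in SAS.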

serum CTX-I [2] = details: cited from earlier work; for serum CTX reduction: postmenopausal women
[3] = 100 mg sustained-release tablet (SRT), morning, repeat administration ref 7, 8; cited from earlier work
bone strength = details: ovariectomized rats ref 5; cited from earlier work
[4] = Plasma ONO-5334 pharmacokinetics; format: in vivo, healthy postmenopausal women; details: day 5, 150 mg SRT, morning regimen
Procedure, shortened: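 Oral sustained-release tablet, 150 mg once daily for 5 days per period, fed. Randomized crossover with ≥10-day washout. Blood taken via IV cannula over 12 h on day 1 and 24 h on day 5, hourly 1–6 h postdose. Plasma solid-phase extracted and assayed by validated LC-MS/MS (LLOQ 0.02 ng/mL). Cmax, Tmax and AUC24h derived noncompartmentally; day-5 morning/evening geometric mean ratios with 90% CI by ANOVA; Tmax by Wilcoxon signed rank test.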

[5] = system: bone mineral density (BMD); details: postmenopausal women with osteoporosis, 24 months of therapy ref 6; cited from earlier work
serum CTX-I [6] = assay: Serum CTX-I bone resorption marker; format: in vivo, healthy postmenopausal women; details: for time over which >60% suppression of CTX-I was sustained: 150-mg SRT for 5 days
Procedure, shortened: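 Serum CTX-I was measured by CrossLaps ELISA. Baseline profile on day −1 via cannula at set clock times over 24 h, ending just before the first dose (08:00 morning, 20:00 evening period). Results expressed as % change from clock-time-matched baseline; 24-h AUE compared morning vs evening by ANCOVA, with post-hoc repeated-measures analysis.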

urinary CTX-I [7] = assay: Urinary CTX-I/creatinine bone resorption marker; format: in vivo, healthy postmenopausal women; details: 150 mg SRT once daily 5 days
Procedure, shortened: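 Urinary CTX-I was measured by Urine CrossLaps ELISA and normalized to creatinine. Baseline urine was taken on day −1, and postdose urine on days 1 and 5, with collection at 08:00 (morning dosing) or 20:00 (evening dosing). Dosing was 150 mg sustained-release tablet once daily for 5 days, fed. Results expressed as % change from time-matched baseline; 24-h AUE compared by ANCOVA, with post-hoc repeated-measures analysis.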

urinary CTX-I [8] = details: 12 weeks of treatment, healthy postmenopausal women ref 30; cited from earlier work
bone resorption markers = details: premenopausal women ref 14, cited from earlier work
serum CTX-I [9] = details: oral calcitonin, healthy postmenopausal women ref 15; cited from earlier work

mean trough plasma concentration [4]: 9.4 ng/mL
Molecule: C[C@@H]1CS/C(=N\NC(=O)C(=O)[C@@H](NC(=O)C2CCCCCC2)C2CCOCC2)N1C [ONO-5334]
laboratory safety data, vital signs, electrocardiogram or physical examinations [1]: no clinically relevant | safety findings [1]: no safety findings of concern | suppression of serum CTX-I (serum CTX-I [2]): approximately 60% | mean half-life [3]: 15 h | median time to maximum plasma concentration (Tmax) [3]: 4 h | effect on bone strength (bone strength): improved bone strength | effect on cortical and trabecular bone mineral density (BMD) [5]: significantly improved | greater suppression of 24-h serum CTX-I AUE, morning than evening (serum CTX-I [6]; 150 mg SRT once daily 5 days): 6% | duration of impact on bone resorption (serum CTX-I [6]; 150-mg SRT): ≥ 24 h | time of lowest serum CTX-I levels postdose (serum CTX-I [6]; after morning and evening administration): 8 h | plasma ONO-5334 concentration required to produce 60% reduction of serum CTX-I (serum CTX-I [6]; day 5, scatter plot of plasma concentration vs serum CTX-I %CFB, both regimens): ≥ 10 ng/mL | time over which >60% suppression of CTX-I was sustained (serum CTX-I [6]; evening administration): 12 h | CTX-I suppression over 24 h (serum CTX-I [6]; morning administration, 150 mg SRT for 5 days): > 60% | time over which >60% suppression of CTX-I was sustained (serum CTX-I [6]; morning administration): 24 h | greater suppression of 24-h urinary CTX-I/creatinine AUE, morning than evening (urinary CTX-I [7]): 7%

Molecule: NCCCC(O)(P(=O)(O)O)P(=O)(O)O [alendronate]
Serum CTX-I decreases (serum CTX-I [2]; following 30–36 months of therapy ref 28, 29): 67–70% | urinary CTX-I reduction (urinary CTX-I [8]): 53%

Molecule: CCCN1CCN(c2ccc(C(=O)NC3(C(=O)NCC#N)CCCCC3)cc2)CC1 [balicatib]
serum CTX reduction (serum CTX-I [2]; 1-year study ref 22): 61%

Molecule: [Ca] [elemental calcium, calcium]
effect on bone resorption (bone resorption markers; 1000 mg at bedtime): suppressed nighttime increases of bone resorption | effect on bone resorption (bone resorption markers; 1000 mg, morning administration): no effect

Molecule: CC(C)(F)C[C@H](N[C@@H](c1ccc(-c2ccc(S(C)(=O)=O)cc2)cc1)C(F)(F)F)C(=O)NC1(C#N)CC1 [odanacatib]
suppression of serum CTX-I (serum CTX-I [2]): approximately 60% | continuous reductions of serum CTX-I (serum CTX-I [2]; postmenopausal women with low BMD, following 5 years of treatment ref 4): 55% | reductions of serum CTX-I (serum CTX-I [2]; postmenopausal women with low BMD, once-weekly, most of the first year of treatment ref 25): > 60% | serum CTX reduction (serum CTX-I [2]; single or repeated doses for 3 weeks ref 23, 24): 62–66%

Molecule: calcitonin [oral calcitonin]
duration of impact on bone resorption (serum CTX-I [9]): about 12 h
